The values that follow come from ChEMBL document CHEMBL2384994, “Discovery and evaluation of piperid-4-one-containing mono-carbonyl analogs of curcumin as anti-inflammatory agents” (Bioorg Med Chem, 2013).

Data set [1] deals with RAW264.7. Put plainly: Antiinflammatory activity in mouse RAW264.7 cells assessed as inhibition of LPS-induced IL6 release at 10 uM incubated for 2 hrs prior to LPS-challenge measured after 22 hrs by ELISA relative to LPS-treated control. The format is functional. Put shortly: (§1)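 Pretreated with compound or DMSO vehicle for 2 h (screen at 10 µM; dose series 1, 5, 10 µM), then LPS 0.5 µg/mL for 22 h. Medium IL-6 measured by ELISA, normalized to cellular total protein, expressed as % of LPS control. Mean ± SE of 3–6 independent experiments.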
A general note: An ELISA detects its analyte on a solid surface through an enzyme-linked reagent.

Data set [2] has as its target MAP kinase p38 (Mus musculus) (UniProt P47811+O08911+Q9WUI1+Q9Z1B7). Put plainly: Inhibition of LPS-induced p38 phosphorylation in ICR mouse MPM cells at 10 uM incubated for 2 hrs prior to LPS-challenge measured after 1 hr by Western blot analysis. Type of data set: cell-based. In a few lines: (§2)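 Primary peritoneal macrophages from ICR mice plated at 1.2 × 10⁶/plate overnight. Pretreated with DMSO or compound for 2 h, then LPS 10 ng/mL for 1 h. Cells lysed; 40–60 µg lysate run on 10% SDS-PAGE and blotted to nitrocellulose. Blocked in TBS pH 7.6 with 0.05% Tween 20 and 5% milk. Probed for IκB, p-JNK, p-ERK, p-p38 against GAPDH or the total protein. Detection by HRP secondary and ECL. Optical density given as % of control.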
A general note: A western blot detects proteins with antibodies after separation by electrophoresis.

Data set [3] has as its system RAW264.7. Put plainly: Cytotoxicity against mouse RAW264.7 cells. The format is cell-based.
Data set [4] relates to RAW264.7. Description: Antiinflammatory activity in mouse RAW264.7 cells assessed as inhibition of LPS-induced IL6 release incubated for 2 hrs prior to LPS-challenge measured after 22 hrs by ELISA. Type of data set: functional, cell-based. In a few lines: as §1
The test system of data set [5] is MPM. Put plainly: Inhibition of LPS-induced JNK phosphorylation in ICR mouse MPM cells at 10 uM incubated for 2 hrs prior to LPS-challenge measured after 1 hr by Western blot analysis. The format is cell-based. Put shortly: as §2
Data set [6] deals with MPM. Description: Inhibition of NFkappaB activation in ICR mouse MPM cells assessed as inhibition of LPS-induced IkappaB degradation at 10 uM incubated for 2 hrs prior to LPS-challenge measured after 1 hr by Western blot analysis. Type of data set: cell-based. Put shortly: as §2
For data set [7], the system named is Mus musculus. Description: Toxicity in C57BL/6 mouse assessed as decrease in body weight at 20 mg/kg, ip after 3 days. The format is organism-based. Set-up: dose 20 mg/kg, route intraperitoneal. To be noted: in vivo, 72 h. In a few lines:
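Male C57BL/6 mice (18–22 g) given compound ip at 20 mg/kg, prepared at 2 mg/mL in water with macrogol 15 hydroxystearate (5–10%) ± MCT (0.5–2%). Vehicle was 10% solubilizer with 2% MCT. LPS 20 mg/kg iv given 15 min later. Body weight and survival recorded every 24 h for 7 days; n = 10 per group.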

Data set [8] relates to Mus musculus. Description: Antiinflammatory activity in C57BL/6 mouse assessed as protection against LPS-induced septic death by measuring survival at 15 mg/kg, ip administered 15 mins prior to LPS challenge measured after 7 days relative to vehicle-treated control. The format is functional. The settings on record: route intraperitoneal. Put shortly: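 Male C57BL/6 mice (18–22 g), n = 10 per group, given compound ip 15 min before LPS (20 mg/kg, iv). Compound at 2 mg/mL in water with macrogol 15 hydroxystearate (5–10% final) ± medium-chain triglycerides (0.5–2% final), dissolved at 37 °C. Vehicle was 10% solubilizer plus 2% MCT. Survival and body weight recorded every 24 h for 7 days.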

Data set [9] has as its system MPM. Put plainly: Inhibition of LPS-induced ERK phosphorylation in ICR mouse MPM cells incubated for 2 hrs prior to LPS-challenge measured after 1 hr by Western blot analysis. The format is cell-based. In a few lines:
as §2

In data set [10] the test system is MPM. Description: Inhibition of LPS-induced ERK phosphorylation in ICR mouse MPM cells at 10 uM incubated for 2 hrs prior to LPS-challenge measured after 1 hr by Western blot analysis. Type of data set: cell-based. Put shortly: as §2
The subject of data set [11] is MPM. Put plainly: Inhibition of NFkappaB activation in ICR mouse MPM cells assessed as inhibition of LPS-induced IkappaB degradation incubated for 2 hrs prior to LPS-challenge measured after 1 hr by Western blot analysis. Type of data set: cell-based. In a few lines:
as §2

The subject of data set [12] is MPM. Description: Inhibition of LPS-induced JNK phosphorylation in ICR mouse MPM cells incubated for 2 hrs prior to LPS-challenge measured after 1 hr by Western blot analysis. The format is cell-based. In a few lines:
as §2

pIC50: −log10 of the molar value. Calls of active or inactive are those of the source. No cut-off for these calls is given here. A value given as a limit tells only on which side of the number the result lay.

As for `O=C1/C(=C/c2ccc(O)c(O)c2)CCC/C1=C\c1ccc(O)c(O)c1`, the inhibition entry in the data set on RAW264.7 [1] was “Active”.

For the compound `CCCN1C/C(=C\c2ccccc2Cl)C(=O)/C(=C/c2ccccc2Cl)C1`, the inhibition entry in the data set with RAW264.7 [1] is “Active”.

Consider `O=C1/C(=C/c2ccc(O)cc2)CNC/C1=C\c1ccc(O)cc1`, for which the inhibition entry in data set [2] was “inactive”.

Consider `O=C(/C=C/c1ccc(O)c(O)c1)/C=C/c1ccc(O)c(O)c1`, for which the inhibition result with RAW264.7 [1] is “Active”.

As to `O=C1/C(=C/c2ccc(O)c(O)c2)CC/C1=C\c1ccc(O)c(O)c1`, the inhibition result with RAW264.7 [1] is “Active”.

Take `O=C1/C(=C/c2cccc(O)c2)CNC/C1=C\c1cccc(O)c1`: the Activity result with RAW264.7 [3] was “Non-toxic”. In the data set on RAW264.7 [4], the pIC50 was 5.38 and the inhibition result is “Dose-dependent effect”.

`COc1cc(/C=C/C(=O)CC(=O)/C=C/c2ccc(O)c(OC)c2)ccc1O`: the inhibition result with MPM [5] was “Active”.

As for `CN1C/C(=C\c2ccccc2F)C(=O)/C(=C/c2ccccc2F)C1`, the inhibition result in the data set with RAW264.7 [1] is “Active”.

Turning to `COc1cc(/C=C2\CNC/C(=C\c3cc(OC)c(OC)c(OC)c3)C2=O)cc(OC)c1OC`, the inhibition entry in the data set on MPM [6] and in the data set on MPM [10] was “Active” in each case. In addition, the Activity entry with RAW264.7 [3] was “Non-toxic”; in the data set on Mus musculus [7], “Toxic”; with Mus musculus [8], 80%. Also, in the data set on RAW264.7 [4], the negative logarithm of the IC50 (pIC50) is > 6.00. Further, the inhibition result in the data set on RAW264.7 [4], in the data set on MPM [9] and in the data set on MPM [11] was “Dose-dependent effect” in each case. Also, the inhibition at 10 µM in the data set on RAW264.7 [1] worked out at 96%.

With `CN1C/C(=C\c2ccc(F)cc2)C(=O)/C(=C/c2ccc(F)cc2)C1`, the inhibition entry with RAW264.7 [1] is “Active”.

As to `COc1ccc(/C=C2\CN(C)C/C(=C\c3ccc(OC)c(OC)c3)C2=O)cc1OC`, the inhibition at 10 µM in the data set with RAW264.7 [1] was 90%.

For `COc1ccc(/C=C2\CNC/C(=C\c3ccc(OC)c(OC)c3)C2=O)cc1OC`, the inhibition entry with MPM [6], with MPM [5] and with MPM [10] was “Active” throughout. Besides, the Activity entry was “Non-toxic” in the data set with RAW264.7 [3], “Toxic” with Mus musculus [7] and 60% with Mus musculus [8]. Further, the negative logarithm of the IC50 (pIC50) with RAW264.7 [4] is 5.57. Besides, the inhibition result in the data set with RAW264.7 [4], in the data set with MPM [9], with MPM [12] and in the data set with MPM [11] was “Dose-dependent effect” in each case. Further, the inhibition at 10 µM with RAW264.7 [1] stood at 98%.

On to `O=C1/C(=C/c2ccccc2F)CNC/C1=C\c1ccccc1F`, for which the inhibition result in the data set on RAW264.7 [1] is “Active”.

`CCCN1C/C(=C\c2ccc(OC)c(OC)c2)C(=O)/C(=C/c2ccc(OC)c(OC)c2)C1`: the inhibition entry (with MPM [6]; in data set [2]; with MPM [5]; in the data set on MPM [10]) was “inactive” in each case. Moreover, the Activity result in the data set with RAW264.7 [3] is recorded as “Non-toxic”. The pIC50 in the data set with RAW264.7 [4] is 5.69. For the same compound, the inhibition entry in the data set on RAW264.7 [4] is “Dose-dependent effect”. The inhibition at 10 µM with RAW264.7 [1] amounted to 90%.

As for `CCN1C/C(=C\c2ccccc2Br)C(=O)/C(=C/c2ccccc2Br)C1`, the inhibition entry in the data set on RAW264.7 [1] is “Active”.

Broadly, the inhibition is the drop in the measured response relative to a control, in per cent. One may read the pIC50 as the negative decadic logarithm of the IC50, by convention in mol/L.
